Data set [1] relates to Influenza A virus. In words: Antiviral activity against Influenza virus A/PR/8/34 infected in MDCK cells assessed as reduction in viral titer after 48 hrs by hemagglutinination assay. The following applies: for Activity: A/Puerto Rico/8/1934(H1N1). It counts as functional, A/Puerto Rico/8/1934(H1N1). An outline of the steps: (§1)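 MDCK monolayers grown to confluence in Iscove medium with 10% FBS and 2 mM L-glutamine. Infected with A/PR/8/34 at MOI 0.1 for 48 h in growth medium with 0.3% BSA, 0.22% bicarbonate and TPCK-trypsin. Compound or DMSO added at the start of infection and kept throughout. Supernatant titre measured by TCID50 on MDCK cells using hemagglutination (Reed–Muench).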

Data set [2] concerns Influenza A virus. The data set can be described thus: Antiviral activity against Influenza virus A/PR/8/34 infected in MDCK cells assessed as reduction in viral titer at 50 uM after 48 hrs by hemagglutinination assay relative to untreated control. It counts as functional, A/Puerto Rico/8/1934(H1N1). An outline of the steps: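 MDCK monolayers infected with A/PR/8/34 at MOI 0.1 for 48 h, with 50 µM compound throughout. Supernatant logTCID50 determined by hemagglutination (Reed–Muench). Fold decrease obtained by subtracting each logTCID50 from the DMSO-control value and taking the inverse log.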

The test system of data set [3] is Influenza A virus. In words: Antiviral activity against Influenza virus A/PR/8/34 infected in MDCK cells assessed as reduction in viral titer at 50 uM after 48 hrs by hemagglutinination assay. It counts as functional, organism-based. Particulars: A/Puerto Rico/8/1934(H1N1). An outline of the steps:
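Confluent MDCK monolayers infected with A/PR/8/34 at MOI 0.1, with compound at 50 µM present for the entire 48 h. Viral titre in supernatants expressed as logTCID50, read by hemagglutination on MDCK cells (Reed–Muench). DMSO-treated infected cells served as control.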

The test system of data set [4] is MDCK. In words: Cytotoxicity against MDCK cells up to 100 uM after 48 hrs. The class given is cell-based, Canis lupus familiaris. Particulars: dog.
The test system of data set [5] is Influenza A virus. In words: Antiviral activity against Influenza virus A/PR/8/34 infected in MDCK cells assessed as log reduction in viral replication at 1 uM after 48 hrs by hemagglutinination assay relative to control. The class given is functional, A/Puerto Rico/8/1934(H1N1). An outline of the steps:
as §1

Active and inactive are the calls of the source. No cut-off for these calls is given here.

We go through 41 compounds from ChEMBL document CHEMBL1926504, “Design, synthesis, and evaluation of novel small molecule inhibitors of the influenza virus protein NS1” (Bioorg Med Chem, 2012).

Turning to `COc1ccccc1C(=O)NCCCc1ccccc1`, the “log10 TCID50” value in data set [1] was found to be 5.8. For the same compound, the “fold change (FC)” value in data set [2] amounted to 500.
Regarding `O=C(NCCCc1ccccc1)c1cc2ccccc2cc1O`, the result in data set [1] was Active.
For the compound `O=C(N/N=C/c1ccc(O)cc1)c1ccccc1O`, the outcome in data set [3] was Active.
Take `O=C(N/N=C/c1ccc2ccccc2c1)c1ccccc1O`: the result in data set [3] was Active.
Same read-out and setting: the result for `COc1ccc(/C=N/NC(=O)c2ccccc2O)cc1` reads “Active”.
Regarding `O=C(NCCCc1ccccc1)c1c(O)ccc2ccccc12`, the outcome in data set [1] was Active.
The same measure, in the same setting: the result for `O=C(CCCc1ccccc1)Nc1ccccc1O` reads “Active”; that for `O=C(NCCCc1ccccc1)c1ccccc1I`, “Active”.
`N#Cc1ccccc1C(=O)NCCCc1ccccc1`: the result in data set [1] was Active.
Regarding `Nc1ccccc1C(=O)NCCCc1ccccc1`, in data set [4], the Activity entry was “Non-toxic”. For the same compound, the outcome in data set [1] was Active. The FC in data set [5] was more than 2.
For `O=C(N/N=C/c1ccccc1)c1ccccc1O`, the outcome in data set [3] was Active.
Consider `O=C(NCCCc1ccccc1)c1ccccc1Br`, for which, in data set [1], the outcome was inactive.
On the same count and under the same terms, then `O=C(NCCCc1ccccc1)c1ccccn1`, with “Active”.
On the same count and under the same terms, the result for `O=C(CCc1ccccc1O)NCc1ccccc1` reads “Active”.
With `Cc1ccccc1C(=O)NCCCc1ccccc1`, the “log10 TCID50” value in data set [1] was found to be 6.3. Further, the “fold change (FC)” value in data set [2] was 158.
Turning to `O=C(CCc1ccccc1O)Nc1ccccc1`, in data set [1], the result was Active.
On the same count and under the same terms, the result for `O=C(NCCCc1ccccc1)c1ccccc1F` reads “inactive”.
In the case of `O=C(NCCCc1ccccc1)c1ccc(O)cc1`, in data set [1], the “log10 TCID50” value was 6.5. The “fold change (FC)” value in data set [2] turned out to be 100.
`Nc1ccc(Cl)cc1C(=O)NCCCc1ccccc1`: in data set [1], the result was Active.
The same measure, in the same setting: the result for `O=C(NCCCc1ccccc1)c1ccc2ccccc2n1` reads “Active”.
`O=C(NCCc1ccccc1)c1ccccc1O`: in data set [1], the “log10 TCID50” value amounted to 7.1. In addition, in data set [2], the “fold change (FC)” value is reported as 25.
In the case of `Nc1ccc(C(=O)NCCCc2ccccc2)c(O)c1`, the result in data set [1] was Active.
On to `COc1ccc(N)c(C(=O)NCCCc2ccccc2)c1`, for which the result in data set [1] was Active.
Consider `O=C(NCCCc1ccccc1)c1ccccc1Cl`, for which, in data set [1], the outcome was Active.
On the same count and under the same terms, the result for `O=C(NCCCc1ccccc1)c1cc2ccccc2cn1` reads “Active”.
On to `O=C(NCCCCc1ccccc1)c1ccccc1O`, for which the outcome in data set [3] was Active.
`O=C(NCCCc1ccccc1)c1ccc2c(c1)OCO2`: in data set [1], the result was Active.
For the compound `O=C(NCCCc1ccccc1)c1ccccc1`, the “log10 TCID50” value in data set [1] is 6.8. Besides, the “fold change (FC)” value in data set [2] is 50.
The matching figures for `O=C(NCCCc1ccccc1)c1cccc(O)c1`: 6.2 and 200.
Take `O=C(NCCCc1ccccc1)c1nccc2ccccc12`: in data set [1], the outcome was Active.
Still for that read-out and setting: the result for `O=C(NCCCc1ccccc1)c1ccc2ccccc2c1O` reads “Active”; that for `Nc1ccccc1C(=O)NCCOc1ccccc1`, “Active”.
In the case of `O=C(N/N=C/c1ccc(Cl)cc1)c1ccccc1O`, the outcome in data set [3] was Active.
For the compound `Nc1ccc([N+](=O)[O-])cc1C(=O)NCCCc1ccccc1`, the outcome in data set [1] was Active.
Take `O=C(N/N=C/c1ccc([N+](=O)[O-])cc1)c1ccccc1O`: in data set [3], the outcome was Active.
On to `O=C(NCCCc1ccccc1)c1ccccc1[N+](=O)[O-]`, for which, in data set [1], the “log10 TCID50” value was 6.5. Also, in data set [2], the “fold change (FC)” value came to 100.
For `O=C(NCCOc1ccccc1)c1ccccc1O`, the result in data set [1] was Active.
As to `O=C(NCCCc1ccccc1)c1ccccc1O`, the Activity entry in data set [4] is recorded as “Non-toxic”. The “log10 TCID50” value in data set [1] is reported as 5.7. Moreover, the “fold change (FC)” value in data set [2] was 630.
For `O=C(Cc1ccccc1O)NCCc1ccccc1`, the outcome in data set [1] was Active.
As for `O=C(N/N=C/c1ccc2c(c1)CCC2)c1ccccc1O`, the Activity entry in data set [4] was “Non-toxic”. Further, the “log10 TCID50” value in data set [1] was 7.1. The “fold change (FC)” value in data set [2] is listed as 25. For the same compound, in data set [3], the outcome was Active.
As for `CN(CCCc1ccccc1)C(=O)c1ccccc1O`, in data set [1], the outcome was Active.
